Data on three compounds can be found in ChEMBL document CHEMBL4251609, “Substrate-derived triazolo- and azapeptides as inhibitors of cathepsins K and S” (Eur J Med Chem, 2018).

In general, Ki refers to the dissociation constant of the complex between target and ligand, obtained from inhibition or displacement.

In experiment [1] the target is T1, Trypsin (Homo sapiens) (UniProt P07477+P07478+P35030). Briefly: Inhibition of trypsin (unknown origin) incubated for 30 mins using Abz-Thr-Pro-Arg-Ser-Ala-Leu-Gln-EDDnp substrate. Format: protein assay.
Experiment [2] is filed under the species Homo sapiens. Briefly: Inhibition of chymotrypsin (unknown origin) incubated for 30 mins using Abz-Thr-Pro-Phe-Ser-Gly-Gln-EDDnp substrate.
For experiment [3], the target named is T2, Neutrophil elastase (Homo sapiens) (UniProt P08246).
T2 sequence (whole entry): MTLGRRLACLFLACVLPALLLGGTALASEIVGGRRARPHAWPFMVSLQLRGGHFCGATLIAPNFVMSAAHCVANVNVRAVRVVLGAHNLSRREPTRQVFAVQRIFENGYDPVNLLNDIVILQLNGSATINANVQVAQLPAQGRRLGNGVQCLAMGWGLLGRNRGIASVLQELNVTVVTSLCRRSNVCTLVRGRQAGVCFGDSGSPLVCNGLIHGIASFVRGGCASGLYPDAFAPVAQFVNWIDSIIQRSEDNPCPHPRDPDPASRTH
The experiment in a line: Inhibition of human neutrophil elastase incubated for 30 mins using Abz-Ala-Pro-Glu-Glu-Ile-Met-Arg-Arg-Gln-(3-NO2-Tyr) substrate.

The target of experiment [4] is 72 kDa type IV collagenase (Homo sapiens) (UniProt P08253). The experiment in a line: Inhibition of human recombinant MMP-2 expressed in CHO cells incubated for 30 mins by Mca-Arg-Pro-Pro-Gly-Phe-Ser-Ala-Phe-Lys(Dnp) substrate. Format: cell-based.
Experiment [5] addresses Cathepsin D (Homo sapiens) (UniProt P07339). The experiment in a line: Inhibition of human cathepsin D incubated for 30 mins using Mca-Gly-Lys-Pro-Ile-Leu-Phe-Phe-Arg-Leu-Lys(Dnp)-D-Arg-NH2 substrate.
Experiment [6] deals with T3, Pro-cathepsin H (Homo sapiens) (UniProt P09668).
T3 sequence (whole entry): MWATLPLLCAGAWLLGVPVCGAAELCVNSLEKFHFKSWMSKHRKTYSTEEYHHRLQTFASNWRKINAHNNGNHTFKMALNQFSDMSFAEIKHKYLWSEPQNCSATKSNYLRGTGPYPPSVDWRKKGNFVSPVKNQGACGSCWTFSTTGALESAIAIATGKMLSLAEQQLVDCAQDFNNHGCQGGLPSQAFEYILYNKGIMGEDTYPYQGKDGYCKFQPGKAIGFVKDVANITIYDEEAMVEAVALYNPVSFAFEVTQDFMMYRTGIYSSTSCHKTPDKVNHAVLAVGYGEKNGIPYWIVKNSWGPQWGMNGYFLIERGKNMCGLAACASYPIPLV
The experiment in a line: Inhibition of human cathepsin H using fluorogenic AMC-derived peptide substrate assessed as reduction in residual activity preincubated for 30 mins followed by substrate addition.

The target in experiment [7] is Cathepsin B (Homo sapiens) (UniProt P07858). Briefly: Inhibition of human cathepsin B.
The target of experiment [8] is T1, Trypsin (Homo sapiens). The experiment in a line: Substrate activity of trypsin (unknown origin) assessed as compound hydrolysis. The format is protein assay. Summed up:
(§1)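 Compound was incubated with each protease and the incubation mixtures were analysed by RP-HPLC for proteolytic degradation of the compound.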

Experiment [9] deals with Cathepsin B (Homo sapiens) (UniProt P07858). The experiment in a line: Substrate activity of human cathepsin B assessed as compound hydrolysis. In outline:
as §1

Experiment [10] deals with T4, Cathepsin S (Homo sapiens, UniProt P25774). The experiment in a line: Reversible inhibition of human cathepsin S at 20 uM preincubated for 30 mins followed by Biot-(PEG)2-Ahx-LeuValGly-DMK addition measured after 1 hr by chemiluminescence assay.
Target sequence in this assay (P25774 115-331 limits assumed): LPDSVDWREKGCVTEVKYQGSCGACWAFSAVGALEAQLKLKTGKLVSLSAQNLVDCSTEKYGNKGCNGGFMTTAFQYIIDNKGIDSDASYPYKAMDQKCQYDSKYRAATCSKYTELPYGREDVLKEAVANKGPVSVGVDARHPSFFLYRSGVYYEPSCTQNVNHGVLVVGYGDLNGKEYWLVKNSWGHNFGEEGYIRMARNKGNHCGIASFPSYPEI
Experiment [11] addresses T4, Cathepsin S. Briefly: Reversible inhibition of human cathepsin S at 20 uM in presence of excess Z-LR-AMC.
Target sequence in this assay (P25774 115-331 limits assumed): as above
In experiment [12] the target is T5, Cathepsin K (Homo sapiens) (UniProt P43235).
T5 sequence (whole entry): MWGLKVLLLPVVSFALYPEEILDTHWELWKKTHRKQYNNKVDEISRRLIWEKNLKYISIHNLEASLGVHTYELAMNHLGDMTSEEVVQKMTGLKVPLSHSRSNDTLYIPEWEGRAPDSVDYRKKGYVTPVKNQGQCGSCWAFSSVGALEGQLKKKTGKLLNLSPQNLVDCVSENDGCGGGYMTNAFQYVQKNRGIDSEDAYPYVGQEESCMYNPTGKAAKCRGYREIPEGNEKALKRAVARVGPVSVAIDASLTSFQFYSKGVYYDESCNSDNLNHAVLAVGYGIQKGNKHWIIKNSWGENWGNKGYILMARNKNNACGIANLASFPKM
The experiment in a line: Inhibition of human cathepsin K […] activity at 3 uM pre-incubated for 30 mins before bradykinin substrate addition by reverse-phase chromatography.

Experiment [13] concerns the target T5, Cathepsin K (Homo sapiens). Briefly: Inhibition of human cathepsin K […] activity at 100 nM pre-incubated for 30 mins before bradykinin substrate addition by reverse-phase chromatography.
In experiment [14] the target is T5, Cathepsin K (Homo sapiens). The experiment in a line: Inhibition of human cathepsin K […] activity at 3 uM pre-incubated for 30 mins before Abz-Arg-Pro-Pro-Gly-Phe-Ser-Pro-Phe-Arg-(3-NO2-Tyr) substrate addition by reverse-phase chromatography.
Experiment [15] has as its target T5, Cathepsin K (Homo sapiens). Briefly: Inhibition of human cathepsin K […] activity at 100 nM pre-incubated for 30 mins before Abz-Arg-Pro-Pro-Gly-Phe-Ser-Pro-Phe-Arg-(3-NO2-Tyr) substrate addition by reverse-phase chromatography.
Experiment [16] has as its target T5, Cathepsin K (Homo sapiens). Briefly: Inhibition of human cathepsin K […] activity assessed as normalized bradykinin equivalents ratio at 5 uM pre-incubated for 15 mins before bradykinin substrate addition by competitive enzyme immunoassay (reference value: <0.5%). Set-up: scale not given: the % may be the effect or the level left.
The target in experiment [17] is T5, Cathepsin K (Homo sapiens). Briefly: Inhibition of human cathepsin K […] activity assessed as normalized bradykinin equivalents ratio at 5 uM pre-incubated for 15 mins before kallidin substrate addition by competitive enzyme immunoassay (reference value: <0.5%). Further details: scale not given: the % may be the effect or the level left.
Experiment [18] has as its target T4, Cathepsin S. The experiment in a line: (§2) Reversible competitive inhibition of human cathepsin S using fluorogenic AMC-derived peptide substrate assessed as reduction in residual activity at pH 5.5 preincubated for 30 mins followed by substrate addition. In outline:
(§3)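 Ki values for cathepsin S determined at pH 5.5 and again at pH 7.4, a pH at which this enzyme stays stable and active, to compare the two conditions.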
Target sequence in this assay (P25774 whole entry): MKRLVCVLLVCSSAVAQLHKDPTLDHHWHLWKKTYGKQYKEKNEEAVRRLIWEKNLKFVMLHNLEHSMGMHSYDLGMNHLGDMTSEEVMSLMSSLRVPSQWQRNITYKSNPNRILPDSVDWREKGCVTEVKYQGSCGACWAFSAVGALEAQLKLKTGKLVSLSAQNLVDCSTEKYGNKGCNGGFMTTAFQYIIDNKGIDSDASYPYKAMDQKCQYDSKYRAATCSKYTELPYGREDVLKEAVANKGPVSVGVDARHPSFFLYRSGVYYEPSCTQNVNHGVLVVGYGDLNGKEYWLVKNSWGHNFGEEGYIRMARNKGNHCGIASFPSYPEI

The target of experiment [19] is T4, Cathepsin S. The experiment in a line: Reversible competitive inhibition of human cathepsin S using fluorogenic AMC-derived peptide substrate assessed as reduction in residual activity at pH 7.4 preincubated for 30 mins followed by substrate addition. Summed up:
as §3
Target sequence in this assay (P25774 whole entry): as above

Experiment [20] deals with T6, Cathepsin K (Homo sapiens, UniProt P43235).
T6 sequence (P43235 whole entry): T5 sequence (whole entry)
The experiment in a line: Reversible competitive inhibition of human cathepsin K using fluorogenic AMC-derived peptide substrate assessed as reduction in residual activity preincubated for 30 mins followed by substrate addition. In outline: (§4)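 Inhibition constants (Ki) determined at pH 5.5, with reversibility and competitive mode also assessed.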

Experiment [21] has as its target T7, Procathepsin L (Homo sapiens, UniProt P07711). The experiment in a line: Reversible competitive inhibition of human cathepsin L using fluorogenic AMC-derived peptide substrate assessed as reduction in residual activity preincubated for 30 mins followed by substrate addition. In outline: as §4
Target sequence in this assay (P07711 whole entry): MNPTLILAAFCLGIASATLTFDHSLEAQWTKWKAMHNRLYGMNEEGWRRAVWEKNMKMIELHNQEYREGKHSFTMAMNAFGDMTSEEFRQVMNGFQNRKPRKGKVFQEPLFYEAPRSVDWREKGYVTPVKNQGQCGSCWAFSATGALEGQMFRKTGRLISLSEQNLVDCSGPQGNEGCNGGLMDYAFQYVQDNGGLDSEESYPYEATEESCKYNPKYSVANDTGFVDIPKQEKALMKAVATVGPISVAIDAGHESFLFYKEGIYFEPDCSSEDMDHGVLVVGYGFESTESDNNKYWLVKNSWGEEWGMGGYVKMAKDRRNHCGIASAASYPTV
Experiment [22] deals with T8, Pro-cathepsin H (Homo sapiens, UniProt P09668).
T8 sequence (P09668 whole entry): T3 sequence (whole entry)
Briefly: Reversible competitive inhibition of human cathepsin H using fluorogenic AMC-derived peptide substrate assessed as reduction in residual activity preincubated for 30 mins followed by substrate addition.

In experiment [23] the target is T5, Cathepsin K (Homo sapiens). Briefly: Inhibition of human cathepsin K using fluorogenic AMC-derived peptide substrate assessed as reduction in residual activity preincubated for 30 mins followed by substrate addition.
In experiment [24] the target is T7, Procathepsin L. Briefly: Inhibition of human cathepsin L using fluorogenic AMC-derived peptide substrate assessed as reduction in residual activity preincubated for 30 mins followed by substrate addition.
Target sequence in this assay (P07711 114-333 limits assumed): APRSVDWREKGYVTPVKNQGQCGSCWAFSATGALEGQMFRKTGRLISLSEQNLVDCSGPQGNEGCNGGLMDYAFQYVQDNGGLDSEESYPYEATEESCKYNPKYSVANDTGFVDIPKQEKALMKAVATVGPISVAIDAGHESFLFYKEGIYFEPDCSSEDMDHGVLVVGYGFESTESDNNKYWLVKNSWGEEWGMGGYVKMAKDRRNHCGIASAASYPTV
Experiment [25] deals with T4, Cathepsin S. The experiment in a line: Reversible inhibition of human cathepsin S at 600 uM preincubated for 30 mins followed by Biot-(PEG)2-Ahx-LeuValGly-DMK addition measured after 1 hr by chemiluminescence assay.
Target sequence in this assay (P25774 115-331 limits assumed): as the sequence (P25774 115-331 limits assumed) above
The target of experiment [26] is T4, Cathepsin S. Described as §2. In outline:
as §3
The source holds these as a separate data set.
Target sequence in this assay (P25774 115-331 limits assumed): as above

Experiment [27] deals with Cathepsin S (Mus musculus) (UniProt O70370). Briefly: Inhibition of cathepsin S in C57/Bl6 mouse spleen lysate using Z-Val-Leu-Arg-AMC as substrate at 10 uM preincubated for 30 mins followed by substrate addition. The format is subcellular.
The target in experiment [28] is T4, Cathepsin S. Briefly: Reversible inhibition of human cathepsin S at 600 uM in presence of excess Z-LR-AMC.
Target sequence in this assay (P25774 115-331 limits assumed): as above
For experiment [29], the target named is Cathepsin B (Mus musculus) (UniProt P10605). The experiment in a line: Inhibition of cathepsin B in C57/Bl6 mouse spleen lysate using Z-Arg-Arg-AMC as substrate at 10 uM preincubated for 30 mins followed by substrate addition. The format is subcellular.
For experiment [30], the target named is T4, Cathepsin S. The experiment in a line: Inhibition of human cathepsin S using fluorogenic AMC-derived peptide substrate assessed as reduction in residual activity preincubated for 30 mins followed by substrate addition.
Target sequence in this assay (P25774 115-331 limits assumed): as above
The target of experiment [31] is T6, Cathepsin K. Briefly: Inhibition of human cathepsin K.

Molecules are shown by their SMILES. Calls of active or inactive are those of the source. The rule behind the calls is not given here. Starred links: 1 amine or outer side, 2 acyl side, 3 side chain; linkers in the order of their positions; H or OH if unused. Non-standard residues stand in square brackets, D forms with d. Residues, ends and D or L forms follow the SMILES beside them. Tyr(3-NO2) = N[C@@H](Cc1ccc(O)c([N+](=O)[O-])c1)C(=O)O; X1 = O=C([C@H](Cc1ccccc1)n1cc(CN[*:1])nn1)[*:2]; 4Abz = Nc1ccc(C(=O)O)cc1

72 kDa type IV collagenase (Homo sapiens), sequence (P08253 110-660 limits assumed): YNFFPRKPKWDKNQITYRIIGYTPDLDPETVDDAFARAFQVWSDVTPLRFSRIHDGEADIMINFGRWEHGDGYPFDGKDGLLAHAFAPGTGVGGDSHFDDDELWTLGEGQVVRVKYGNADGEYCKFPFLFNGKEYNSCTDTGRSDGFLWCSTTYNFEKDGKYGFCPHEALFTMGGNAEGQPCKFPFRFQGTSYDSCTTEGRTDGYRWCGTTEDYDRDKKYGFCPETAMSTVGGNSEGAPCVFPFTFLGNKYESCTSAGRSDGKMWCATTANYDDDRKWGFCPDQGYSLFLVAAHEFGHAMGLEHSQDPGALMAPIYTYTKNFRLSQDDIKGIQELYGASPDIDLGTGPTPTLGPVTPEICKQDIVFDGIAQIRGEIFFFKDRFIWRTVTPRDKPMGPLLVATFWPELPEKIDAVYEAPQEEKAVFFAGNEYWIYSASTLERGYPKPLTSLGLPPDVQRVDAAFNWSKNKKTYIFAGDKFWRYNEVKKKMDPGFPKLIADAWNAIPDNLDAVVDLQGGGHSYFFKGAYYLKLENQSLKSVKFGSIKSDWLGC
Cathepsin D (Homo sapiens), sequence (P07339 65-162 limits assumed): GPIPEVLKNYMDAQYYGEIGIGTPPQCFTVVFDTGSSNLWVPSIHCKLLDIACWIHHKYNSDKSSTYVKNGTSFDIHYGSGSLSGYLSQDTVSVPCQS
Cathepsin D (Homo sapiens), sequence (P07339 169-412 limits assumed): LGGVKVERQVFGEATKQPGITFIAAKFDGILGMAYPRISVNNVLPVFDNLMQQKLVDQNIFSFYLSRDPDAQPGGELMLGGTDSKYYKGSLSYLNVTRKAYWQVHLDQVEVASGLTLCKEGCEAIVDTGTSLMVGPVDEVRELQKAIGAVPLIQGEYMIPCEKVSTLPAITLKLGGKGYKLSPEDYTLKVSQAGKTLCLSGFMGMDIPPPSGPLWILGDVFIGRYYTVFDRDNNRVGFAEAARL
Cathepsin B (Mus musculus), sequence (P10605 80-333 limits assumed): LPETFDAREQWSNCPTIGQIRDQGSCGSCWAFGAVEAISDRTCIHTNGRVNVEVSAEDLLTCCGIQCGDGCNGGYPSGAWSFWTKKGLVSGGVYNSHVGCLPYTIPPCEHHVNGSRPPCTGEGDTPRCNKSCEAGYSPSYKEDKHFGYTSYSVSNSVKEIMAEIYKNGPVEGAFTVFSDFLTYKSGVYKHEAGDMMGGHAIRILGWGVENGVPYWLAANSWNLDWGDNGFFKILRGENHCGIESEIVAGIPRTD

For the compound `N=C(N)NCCC[C@H](NC(=O)[C@H](Cc1ccccc1)NC(=O)[C@@H]1CCCN1C(=O)[C@H](CO)NC(=O)[C@H](Cc1ccccc1)n1cc(CNC(=O)[C@@H]2CCCN2C(=O)[C@@H]2CCCN2C(=O)[C@H](CCCNC(=N)N)NC(=O)c2ccc(N)cc2)nn1)C(=O)N[C@@H](Cc1ccc(O)c([N+](=O)[O-])c1)C(N)=O` (H-[4Abz]RPP[X1]SPFR[Tyr(3-NO2)]-NH2), the inhibition entry in experiment [1], in [2], in experiment [3], in experiment [4], in experiment [5] and in [6] was “inactive” throughout. Further, the inhibition result in experiment [7] and in [11] was “inactive” throughout. Further, the result in experiment [8] and in experiment [9] was Active. Moreover, the inhibition result in [10], in [12], in [13], in experiment [14] and in experiment [15] was “Active” in each case. Also, the Activity in [16] and in [17] was 100% in each case. For the same compound, the Ki result in experiment [18] is “Not Active”; in [19], “Not Active”; in [20], 0.8 µM; in experiment [21], 22 µM; in experiment [22], “Not Active”.
Take `CSCC[C@H](NC(=O)[C@@H]1CCCN1C(=O)[C@H](Cc1c[nH]cn1)NC(=O)[C@H](Cc1c[nH]c2ccccc12)NC(=O)[C@H](CCCNC(=N)N)NC(=O)CNC(C)=O)C(=O)NNC(=O)N[C@@H](C)C(=O)N1CCC[C@H]1C(=O)N[C@@H](Cc1c[nH]c2ccccc12)C(=O)N[C@@H](CCC(=O)O)C(=O)N[C@H](C)C(=O)N[C@H](CCCNC(=N)N)C(N)=O`: the inhibition result in [1], in experiment [2], in experiment [3], in experiment [4], in experiment [5] and in experiment [28] was “inactive” in each case. In experiment [29], the inhibition entry is “inactive”. Moreover, the inhibition result in experiment [6], in experiment [7], in [23], in [24], in experiment [25] and in [26] was “Active” in each case. Besides, the inhibition result in experiment [27] and in experiment [30] was “Active” in each case. Besides, the Ki in experiment [18] (read-out: Ki) is 0.026 µM; in [19] (read-out: Ki), 0.017 µM; in experiment [20] it was 0.003 µM; in experiment [21] it was 0.005 µM; in experiment [22] (read-out: Ki), 7 µM.
In experiment [31], `CC(C)(F)C[C@H](N[C@@H](c1ccc(-c2ccc(S(C)(=O)=O)cc2)cc1)C(F)(F)F)C(=O)NC1(C#N)CC1` [ODANACATIB] displayed a Ki of 0.00018 µM.
